Laboratory results published in ChEMBL document CHEMBL5678806, “NMS-P937, an orally available, specific small-molecule polo-like kinase 1 inhibitor with antitumor activity in solid and hematologic malignancies” (Mol Cancer Ther, 2012).
pIC50: −log10 of the molar value. Calls of active or inactive are those of the source. No cut-off for these calls is given here.

Assays:
[1] = tested on: A2780; assay: Induction of cell cycle arrest in human A2780 cells assessed as accumulation of cells in G2/M phase by measuring Histone H3 phosphorylation on Ser10 incubated for 24 hrs by Western blotting analysis; format: functional, cell-based; details: dose 0.02-0.2 µmol/L
Procedure, shortened: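 A2780 ovarian carcinoma cells treated 24 h with a range of concentrations, with DMSO and nocodazole controls. 20 µg protein extract separated by SDS-PAGE and immunoblotted with chemiluminescent detection. Probed for total and phospho-Thr210 PLK1, phospho-Ser10 histone H3, phospho-Thr199 NPM and phospho-Tyr15 CDK1. Total NPM, tubulin and total CDK1 served as loading controls.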

[2] = tested on: NCI-H2170; assay: Antiproliferative activity against human NCI-H2170 cells assessed as inhibition of cell growth incubated for 72 hrs by cell-titer glo assay; format: functional, cell-based; details: NCI-H2170, 72 h
Procedure, shortened: (§1)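 Cells from ATCC or ECACC, kept in supplier-recommended medium with 1% penicillin-streptomycin at 37°C, 5% CO₂. Seeded at 10,000–30,000/cm² (adherent) or 100,000/mL (nonadherent) in medium with 10% fetal calf serum. Dosed after 24 h in duplicate with serial dilutions. Viable cells read by CellTiter-Glo 72 h later. IC50 from sigmoidal fit. At least two independent experiments.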

[3] = target: Tyrosine-protein kinase ABL2 (Mus musculus) (UniProt Q4JIM5); assay: Inhibition of N-terminal His6-tagged recombinant mouse Arg (27 to end residues) expressed in Sf21 cells assessed as residual activity at 1 uM relative to control
Tyrosine-protein kinase ABL2 (Mus musculus), sequence (Q4JIM5 whole entry): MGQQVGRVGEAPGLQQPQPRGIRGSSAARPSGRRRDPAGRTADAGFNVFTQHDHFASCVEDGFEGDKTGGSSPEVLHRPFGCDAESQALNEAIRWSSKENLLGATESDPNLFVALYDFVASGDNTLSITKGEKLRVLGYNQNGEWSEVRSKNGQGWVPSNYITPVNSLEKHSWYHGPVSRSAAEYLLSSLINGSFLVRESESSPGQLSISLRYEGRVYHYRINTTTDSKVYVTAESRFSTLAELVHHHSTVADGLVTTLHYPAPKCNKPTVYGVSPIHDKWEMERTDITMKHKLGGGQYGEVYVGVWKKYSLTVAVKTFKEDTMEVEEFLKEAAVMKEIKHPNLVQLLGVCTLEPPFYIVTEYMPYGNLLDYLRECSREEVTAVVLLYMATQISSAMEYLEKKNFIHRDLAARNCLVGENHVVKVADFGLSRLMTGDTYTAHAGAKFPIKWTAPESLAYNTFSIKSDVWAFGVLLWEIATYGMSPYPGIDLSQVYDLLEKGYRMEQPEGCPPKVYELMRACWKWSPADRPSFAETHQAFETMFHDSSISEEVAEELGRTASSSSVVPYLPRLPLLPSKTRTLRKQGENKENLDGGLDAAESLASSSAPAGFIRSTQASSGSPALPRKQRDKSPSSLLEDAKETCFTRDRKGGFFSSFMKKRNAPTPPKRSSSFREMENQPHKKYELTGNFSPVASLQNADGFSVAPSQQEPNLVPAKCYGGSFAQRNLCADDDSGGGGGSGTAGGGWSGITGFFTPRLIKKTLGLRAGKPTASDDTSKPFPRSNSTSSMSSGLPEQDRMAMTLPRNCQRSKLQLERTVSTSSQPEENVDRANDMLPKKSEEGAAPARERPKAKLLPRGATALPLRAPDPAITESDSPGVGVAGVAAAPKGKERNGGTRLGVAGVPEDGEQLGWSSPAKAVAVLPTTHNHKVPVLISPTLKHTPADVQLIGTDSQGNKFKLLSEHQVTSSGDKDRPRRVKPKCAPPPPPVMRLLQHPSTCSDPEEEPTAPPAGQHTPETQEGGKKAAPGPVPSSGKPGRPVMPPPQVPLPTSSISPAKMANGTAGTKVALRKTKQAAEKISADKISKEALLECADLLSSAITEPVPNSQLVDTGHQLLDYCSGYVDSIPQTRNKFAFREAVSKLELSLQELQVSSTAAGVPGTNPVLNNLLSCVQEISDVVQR

[4] = target: Protein kinase C beta type (Homo sapiens, UniProt P05771); assay: Inhibition of N-terminal His6-tagged recombinant human PKCbetaI (2 to end) expressed in Sf21 cells assessed as residual activity at 0.1 uM relative to control
Protein kinase C beta type, sequence (P05771 2-671 limits assumed): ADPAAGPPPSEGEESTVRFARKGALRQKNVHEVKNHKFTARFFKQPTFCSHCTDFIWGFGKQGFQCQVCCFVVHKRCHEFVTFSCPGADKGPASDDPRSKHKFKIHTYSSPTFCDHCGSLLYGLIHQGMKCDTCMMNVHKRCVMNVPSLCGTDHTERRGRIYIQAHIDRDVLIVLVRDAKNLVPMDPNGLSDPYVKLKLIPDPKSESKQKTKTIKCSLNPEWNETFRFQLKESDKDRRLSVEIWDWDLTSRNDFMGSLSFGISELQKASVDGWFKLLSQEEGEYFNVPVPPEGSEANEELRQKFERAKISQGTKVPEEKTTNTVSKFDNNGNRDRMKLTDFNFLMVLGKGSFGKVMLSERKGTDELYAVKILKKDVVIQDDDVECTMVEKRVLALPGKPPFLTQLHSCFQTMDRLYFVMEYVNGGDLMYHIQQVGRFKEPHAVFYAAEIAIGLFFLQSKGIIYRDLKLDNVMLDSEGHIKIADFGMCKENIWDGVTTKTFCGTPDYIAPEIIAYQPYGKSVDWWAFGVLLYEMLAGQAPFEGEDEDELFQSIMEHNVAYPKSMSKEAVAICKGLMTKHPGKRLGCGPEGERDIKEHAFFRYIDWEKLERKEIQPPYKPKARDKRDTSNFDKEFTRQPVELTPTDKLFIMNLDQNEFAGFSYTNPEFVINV

[5] = Plasma concentration in nu/nu mouse xenografted with human HL-60 cells at 60 mg/kg, po administered for 10 days relative to control; format: ADME, organism-based; details: time 10 day
[6] = AUC in male cynomolgus monkey at 5 mg/kg, po by LC-MS analysis; format: ADME, organism-based, Macaca fascicularis; details: in vivo
[7] = target: Ephrin type-A receptor 4 (Homo sapiens) (UniProt P54764); assay: Inhibition of N-terminal His6-tagged recombinant human EphA4 (601 to 892 residues) expressed in baculovirus infected Sf21 cells assessed as residual activity at 1 uM relative to control
Ephrin type-A receptor 4 (Homo sapiens), sequence (P54764 whole entry, the tested form may be a part): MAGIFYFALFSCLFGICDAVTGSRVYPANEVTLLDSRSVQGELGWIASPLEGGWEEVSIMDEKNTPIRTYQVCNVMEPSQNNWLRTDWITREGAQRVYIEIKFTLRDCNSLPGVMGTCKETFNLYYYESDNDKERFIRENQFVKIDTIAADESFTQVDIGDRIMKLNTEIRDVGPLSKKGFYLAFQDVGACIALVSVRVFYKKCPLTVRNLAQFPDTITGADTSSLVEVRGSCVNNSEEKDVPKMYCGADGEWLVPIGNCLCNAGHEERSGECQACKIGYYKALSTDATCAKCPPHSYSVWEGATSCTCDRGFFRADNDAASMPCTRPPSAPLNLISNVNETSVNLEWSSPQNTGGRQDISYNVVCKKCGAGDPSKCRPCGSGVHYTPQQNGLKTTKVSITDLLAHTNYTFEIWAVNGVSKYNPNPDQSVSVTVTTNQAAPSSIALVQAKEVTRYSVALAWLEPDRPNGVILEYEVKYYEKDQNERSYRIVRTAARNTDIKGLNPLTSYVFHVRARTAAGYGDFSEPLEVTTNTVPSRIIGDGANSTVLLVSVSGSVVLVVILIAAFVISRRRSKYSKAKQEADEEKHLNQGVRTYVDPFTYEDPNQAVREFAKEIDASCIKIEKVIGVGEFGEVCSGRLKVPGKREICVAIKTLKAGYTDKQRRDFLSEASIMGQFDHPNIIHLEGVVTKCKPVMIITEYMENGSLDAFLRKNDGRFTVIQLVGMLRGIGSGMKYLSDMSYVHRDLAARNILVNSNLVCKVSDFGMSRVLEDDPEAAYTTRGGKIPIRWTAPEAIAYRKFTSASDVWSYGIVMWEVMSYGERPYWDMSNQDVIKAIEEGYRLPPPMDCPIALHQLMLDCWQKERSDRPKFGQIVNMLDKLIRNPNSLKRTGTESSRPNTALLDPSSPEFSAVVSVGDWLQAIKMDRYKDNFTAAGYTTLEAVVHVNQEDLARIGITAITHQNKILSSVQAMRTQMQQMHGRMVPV

[8] = tested on: KMS-11; assay: Antiproliferative activity against human KMS-11 cells assessed as inhibition of cell growth incubated for 72 hrs by cell-titer glo assay; format: functional, cell-based; details: KMS-11, 72 h
Procedure, shortened: (§2)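 Cells seeded at 10,000–30,000/cm² (adherent) or 100,000/mL (nonadherent) in medium with 10% fetal calf serum; after 24 h, treated in duplicate with serial dilutions for 72 h. Viable cell number read by CellTiter-Glo luminescence; IC50 from sigmoidal fit; at least two independent experiments.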

[9] = tested on: HCC1806; assay: Antiproliferative activity against human HCC1806 cells assessed as inhibition of cell growth incubated for 72 hrs by cell-titer glo assay; format: functional, cell-based; details: HCC1806, 72 h; procedure, shortened: as §2
[10] = Tmax in male cynomolgus monkey at 5 mg/kg, po by LC-MS analysis; format: ADME, organism-based, Macaca fascicularis; details: in vivo
[11] = Cmax in Sprague-Dawley rat at 10 mg/kg, po by LC-MS analysis; format: ADME, organism-based; details: in vivo
[12] = tested on: A2780; assay: Induction of mitosis in human A2780 cells xenografted in nu/nu mouse assessed as decreased Histone H3 phosphorylation on Ser10 at 60 mg/kg, po administered for 12 to 24 hrs by immunohistochemistry analysis; format: functional, organism-based; details: time lower […], time upper 24.0 hrs
[13] = target: MAP kinase-activated protein kinase 2 (Homo sapiens, UniProt P49137); assay: Inhibition of MAPKAPK2 (unknown origin) in presence of [gamma-33P]ATP
MAP kinase-activated protein kinase 2, sequence (P49137 whole entry): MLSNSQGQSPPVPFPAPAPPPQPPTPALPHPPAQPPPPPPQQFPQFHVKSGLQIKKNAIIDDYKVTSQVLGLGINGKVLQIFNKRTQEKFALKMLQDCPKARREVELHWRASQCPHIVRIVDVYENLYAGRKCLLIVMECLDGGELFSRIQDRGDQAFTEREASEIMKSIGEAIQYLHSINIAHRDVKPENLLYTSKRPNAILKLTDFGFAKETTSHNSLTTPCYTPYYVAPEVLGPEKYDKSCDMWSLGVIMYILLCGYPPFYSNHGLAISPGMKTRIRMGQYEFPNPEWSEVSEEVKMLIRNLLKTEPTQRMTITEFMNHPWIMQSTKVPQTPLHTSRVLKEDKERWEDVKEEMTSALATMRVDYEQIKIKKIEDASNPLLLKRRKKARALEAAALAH

[14] = target: Calcium/calmodulin-dependent protein kinase type 1 (Homo sapiens) (UniProt Q14012); assay: Inhibition of recombinant human CaMKI assessed as residual activity at 1 uM relative to control
[15] = target: Mitogen-activated protein kinase 14 (Homo sapiens, UniProt Q16539); assay: Inhibition of P38alpha (unknown origin) in presence of [gamma-33P]ATP
[16] = tested on: NCI-H1437; assay: Antiproliferative activity against human NCI-H1437 cells assessed as inhibition of cell growth incubated for 72 hrs by cell-titer glo assay; format: functional, cell-based; details: NCI-H1437, 72 h; procedure, shortened: as §1
[17] = Antiproliferative activity against human PL-21 cells assessed as inhibition of cell growth incubated for 72 hrs by cell-titer glo assay; format: functional, cell-based; details: PL-21, 72 h; procedure, shortened: as §1
[18] = tested on: A2780; assay: Induction of mitosis in human A2780 cells at 0.0001 to 100 uM incubated for upto 24 hrs followed by compound washout by cell titer glow assay; format: functional, cell-based; details: dose 0.0001-100 µM
[19] = tested on: SU-DHL-1; assay: Antiproliferative activity against human SU-DHL-1 cells assessed as inhibition of cell growth incubated for 72 hrs by cell-titer glo assay; format: functional, cell-based; details: SU-DHL-1, 72 h
[20] = tested on: HDQ-P1; assay: Antiproliferative activity against human HDQ-P1 cells assessed as inhibition of cell growth incubated for 72 hrs by cell-titer glo assay; format: functional, cell-based; details: HDQ-P1, 72 h
Procedure, shortened: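 Cells seeded at 10,000–30,000/cm² (adherent) in medium with 10% fetal calf serum; after 24 h treated in duplicate with serial dilutions for 72 h. Viable cell number read by CellTiter-Glo luminescence. IC50 from sigmoidal curve fit; at least two independent experiments.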

[21] = Toxicity in nu/nu mouse xenografted with human HCT-116 cells assessed as body weight loss at 60 mg/kg, po administered for 8 days; format: organism-based; details: in vivo, 192 h, time 8 day
[22] = target: Insulin receptor-related protein (Homo sapiens) (UniProt P14616); assay: Inhibition of N-terminal 6His-tagged recombinant human IRR (944 to 1266 residues) expressed in baculovirus infected Sf21 cells assessed as residual activity at 0.1 uM relative to control
Insulin receptor-related protein (Homo sapiens), sequence (P14616 27-742 limits assumed): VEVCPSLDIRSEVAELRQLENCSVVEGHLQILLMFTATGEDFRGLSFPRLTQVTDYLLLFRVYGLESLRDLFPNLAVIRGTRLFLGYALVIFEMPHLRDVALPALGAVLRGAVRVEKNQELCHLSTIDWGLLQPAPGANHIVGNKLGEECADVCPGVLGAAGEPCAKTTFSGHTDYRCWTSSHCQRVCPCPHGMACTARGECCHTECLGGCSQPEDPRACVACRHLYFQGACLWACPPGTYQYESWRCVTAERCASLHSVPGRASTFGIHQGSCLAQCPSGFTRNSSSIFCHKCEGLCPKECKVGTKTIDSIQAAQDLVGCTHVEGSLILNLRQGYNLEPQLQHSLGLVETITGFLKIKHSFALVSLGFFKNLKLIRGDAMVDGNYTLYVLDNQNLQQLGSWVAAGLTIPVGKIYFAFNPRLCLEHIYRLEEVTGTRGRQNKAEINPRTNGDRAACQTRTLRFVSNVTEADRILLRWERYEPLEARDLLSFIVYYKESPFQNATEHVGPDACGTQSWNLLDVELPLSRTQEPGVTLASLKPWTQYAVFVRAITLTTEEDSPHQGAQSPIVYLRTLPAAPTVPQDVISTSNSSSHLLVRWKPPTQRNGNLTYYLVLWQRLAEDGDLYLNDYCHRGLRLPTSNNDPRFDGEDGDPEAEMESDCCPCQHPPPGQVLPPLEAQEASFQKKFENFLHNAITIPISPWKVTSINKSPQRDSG
Insulin receptor-related protein (Homo sapiens), sequence (P14616 747-1297 limits assumed): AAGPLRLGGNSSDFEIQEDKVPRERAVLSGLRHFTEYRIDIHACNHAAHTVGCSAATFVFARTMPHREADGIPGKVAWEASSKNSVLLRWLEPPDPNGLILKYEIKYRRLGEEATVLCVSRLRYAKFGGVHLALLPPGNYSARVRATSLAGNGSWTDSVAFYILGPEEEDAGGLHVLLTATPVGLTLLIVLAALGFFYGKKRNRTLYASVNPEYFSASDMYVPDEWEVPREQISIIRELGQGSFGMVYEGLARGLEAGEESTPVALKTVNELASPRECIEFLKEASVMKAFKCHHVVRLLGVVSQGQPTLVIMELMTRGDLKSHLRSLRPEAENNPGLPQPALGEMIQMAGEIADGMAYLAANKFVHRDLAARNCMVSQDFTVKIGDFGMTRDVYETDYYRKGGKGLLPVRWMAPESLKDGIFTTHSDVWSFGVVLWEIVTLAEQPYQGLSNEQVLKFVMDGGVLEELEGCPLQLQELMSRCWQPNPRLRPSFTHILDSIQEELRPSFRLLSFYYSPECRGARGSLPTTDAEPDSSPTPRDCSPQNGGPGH

[23] = target: Serine/threonine-protein kinase ULK3 (Homo sapiens) (UniProt Q6PHR2); assay: Inhibition of N-terminal 6His-tagged recombinant human full-length ULK3 expressed in baculovirus infected Sf21 cells assessed as residual activity at 0.1 uM relative to control
Serine/threonine-protein kinase ULK3 (Homo sapiens), sequence (Q6PHR2 whole entry): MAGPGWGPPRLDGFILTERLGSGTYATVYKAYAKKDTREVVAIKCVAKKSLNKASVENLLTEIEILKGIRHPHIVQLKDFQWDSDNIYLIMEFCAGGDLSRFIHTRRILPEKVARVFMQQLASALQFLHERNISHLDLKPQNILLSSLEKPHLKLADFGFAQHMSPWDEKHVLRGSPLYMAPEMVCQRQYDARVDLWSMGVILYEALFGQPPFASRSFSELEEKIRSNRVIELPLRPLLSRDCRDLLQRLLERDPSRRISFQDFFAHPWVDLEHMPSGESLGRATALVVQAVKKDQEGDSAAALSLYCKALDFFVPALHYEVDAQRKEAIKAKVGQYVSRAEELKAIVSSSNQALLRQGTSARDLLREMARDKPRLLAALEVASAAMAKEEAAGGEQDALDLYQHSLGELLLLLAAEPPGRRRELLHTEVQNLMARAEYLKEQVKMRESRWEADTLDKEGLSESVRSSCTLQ

[24] = target: Tyrosine-protein kinase Lyn (Mus musculus) (UniProt P25911); assay: Inhibition of N-terminal his6-tagged recombinant full-length mouse Lyn expressed in baculovirus infected Sf21 cells assessed as residual activity at 1 uM relative to control
[25] = tested on: SK-MEL-2; assay: Antiproliferative activity against human SK-MEL-2 cells assessed as inhibition of cell growth incubated for 72 hrs by cell-titer glo assay; format: functional, cell-based; details: SK-MEL-2, 72 h
[26] = tested on: NCI-H322M; assay: Antiproliferative activity against human NCI-H322M cells assessed as inhibition of cell growth incubated for 72 hrs by cell-titer glo assay; format: functional, cell-based; procedure, shortened: as §1
[27] = tested on: HT-29; assay: Antitumor activity against human HT-29 cells xenografted in nu/nu mouse assessed as tumor growth inhibition at 60 mg/kg, po administered for 10 days; format: functional, organism-based; details: time 10.0 day
[28] = tested on: K562; assay: Antiproliferative activity against human K562 cells assessed as inhibition of cell growth incubated for 72 hrs by cell-titer glo assay; format: functional, cell-based; details: K562, 72 h; procedure, shortened: as §2

Q: For CN1CCN(c2ccc(OC(F)(F)F)c(Nc3ncc4c(n3)-c3c(c(C(N)=O)nn3CCO)CC4)c2)CC1 [ONVANSERTIB], which Activity [1] is on record?
A: Dose-Dependent Effect

Q: And the pIC50 [2]?
A: 7.82

Q: And the Activity [3]?
A: 85%

Q: What about the Activity [4] of the same molecule?
A: 85%

Q: What about the concentration at 240 h [5] of the same molecule?
A: 433 nM

Q: And the AUC [6]?
A: 14.8 µM·h

Q: And the Activity [7]?
A: 80%

Q: And the pIC50 [8]?
A: 7.34

Q: What about the pIC50 [9] of the same molecule?
A: 7.74

Q: And the Tmax [10]?
A: 2.7 h

Q: What about the Cmax [11] of the same molecule?
A: 4200 nM

Q: What about the Activity [12] of the same molecule?
A: Active

Q: What about the pIC50 [13] of the same molecule?
A: < 5.00

Q: And the Activity [14]?
A: 87%

Q: And the pIC50 [15]?
A: < 5.00

Q: And the pIC50 [16]?
A: 7.41

Q: What about the pIC50 [17] of the same molecule?
A: 7.66

Q: And the Activity [18]?
A: Active

Q: And the pIC50 [19]?
A: 7.02

Q: And the pIC50 [20]?
A: 7.29

Q: And the Activity [21]?
A: Toxic

Q: And the Activity [22]?
A: 125%

Q: And the Activity [23]?
A: 139%

Q: And the Activity [24]?
A: 129%

Q: What about the pIC50 [25] of the same molecule?
A: 6.59

Q: And the pIC50 [26]?
A: 6.74

Q: And the TGI [27]?
A: Active

Q: What about the pIC50 [28] of the same molecule?
A: 7.06
